Measurements from PMC3270411 (Chemistry & biology, 2012).
pIC50: −log10 of the molar value.

Key:
JNK1/2/3 [1] = assay: Z'-lyte JNK kinase assays, statements for JNK1/2/3 together; assay type: biochemical
JNK1/2/3 [2] = assay: KinomeScan 400-kinase panel profiling; assay type: binding; settings: 10 μM
[3] = tested on: c-Jun phosphorylation in HeLa and A375 cells; assay: cellular c-Jun phosphorylation, statements for both assay formats; assay type: cell-based; settings: tested in parallel in HeLa and A375 formats
[4] = tested on: c-Jun phosphorylation (phospho Ser73) in A375 cells; assay type: cell-based; settings: read-out: p-c-Jun EC50 (nM) A375; A375 cells, anisomycin stimulation, microscopy
[5] = tested on: c-Jun phosphorylation (pSer73) in HeLa cells; assay: LanthaScreen TR-FRET c-Jun phosphorylation assay in HeLa cells; assay type: cell-based; settings: read-out: p-c-Jun EC50 (nM) Hela; Hela cells, TNF-α stimulation, TR-FRET
Summary of the method: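 HeLa cells stably expressing GFP-c-Jun(1–79), 10,000/well in Opti-MEM with 0.5% charcoal/dextran-treated FBS, 25 mM Hepes pH 7.3, no phenol red; overnight. Pretreated 90 min with compound, then 30 min with 5 ng/ml TNF-α. Lysed in buffer containing 2 nM terbium anti-c-Jun pSer73 antibody; 60 min equilibration at room temperature. TR-FRET: excitation 340 nm, ratio Em 520/Em 490.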

MAPK8 (JNK1) = MAPK8 (JNK1) (Homo sapiens, UniProt P45983); assay: Z'-lyte JNK1 kinase assay; assay type: biochemical; settings: relative to JNK-IN-2
Sequence of MAPK8 (JNK1) (P45983 whole entry): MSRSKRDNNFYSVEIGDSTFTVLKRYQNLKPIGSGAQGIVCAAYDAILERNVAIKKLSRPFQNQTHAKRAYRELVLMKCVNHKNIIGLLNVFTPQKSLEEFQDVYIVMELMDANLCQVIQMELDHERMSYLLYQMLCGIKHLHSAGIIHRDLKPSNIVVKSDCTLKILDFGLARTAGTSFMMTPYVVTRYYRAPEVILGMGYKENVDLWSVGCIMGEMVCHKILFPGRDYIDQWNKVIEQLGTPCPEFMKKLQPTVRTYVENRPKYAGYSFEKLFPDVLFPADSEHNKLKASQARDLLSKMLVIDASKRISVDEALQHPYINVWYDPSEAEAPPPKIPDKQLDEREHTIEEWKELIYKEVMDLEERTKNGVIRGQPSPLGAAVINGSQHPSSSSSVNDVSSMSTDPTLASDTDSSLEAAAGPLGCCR

JNK1 = JNK1 (Homo sapiens, UniProt P45983); assay: intact protein and peptide mass spectrometry of inhibitor-labeled JNK1; assay type: binding; settings: recombinant JNK1, 5-fold excess of compound; Cys 116
Sequence of JNK1 (P45983 26-321 limits assumed): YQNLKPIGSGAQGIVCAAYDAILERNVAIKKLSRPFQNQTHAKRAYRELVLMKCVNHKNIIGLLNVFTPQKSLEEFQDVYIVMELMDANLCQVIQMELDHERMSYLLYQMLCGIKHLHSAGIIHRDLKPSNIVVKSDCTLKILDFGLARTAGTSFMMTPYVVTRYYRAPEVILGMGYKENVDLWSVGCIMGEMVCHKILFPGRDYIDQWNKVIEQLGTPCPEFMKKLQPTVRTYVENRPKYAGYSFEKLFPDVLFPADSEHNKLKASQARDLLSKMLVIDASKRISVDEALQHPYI

JNK = assay: pulse-chase ATP-biotin binding kinetics assay in A375 cells; assay type: cell-based; settings: 1μM compound, protection from ATP-biotin labeling
Summary of the method: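 A375 cells treated with 1 μM test compound for 1–5 h, then washed three times in PBS. Lysed in NP-40/CHAPS buffer for 30 min at 4°C, cleared, and gel-filtered into HEPES kinase buffer (about 5–15 mg/ml protein). Lysate labelled with 5 μM ATP-biotin probe for 1 h, reduced with DTT, alkylated with iodoacetamide, and pulled down on streptavidin for 2 h. Read-out: SDS-PAGE and JNK immunoblot.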

JNK3 = JNK3 (Homo sapiens, UniProt P53779); assay: in vitro covalent binding kinetics with purified JNK3; settings: 27 molar excess of compound
Sequence of JNK3 (P53779 whole entry): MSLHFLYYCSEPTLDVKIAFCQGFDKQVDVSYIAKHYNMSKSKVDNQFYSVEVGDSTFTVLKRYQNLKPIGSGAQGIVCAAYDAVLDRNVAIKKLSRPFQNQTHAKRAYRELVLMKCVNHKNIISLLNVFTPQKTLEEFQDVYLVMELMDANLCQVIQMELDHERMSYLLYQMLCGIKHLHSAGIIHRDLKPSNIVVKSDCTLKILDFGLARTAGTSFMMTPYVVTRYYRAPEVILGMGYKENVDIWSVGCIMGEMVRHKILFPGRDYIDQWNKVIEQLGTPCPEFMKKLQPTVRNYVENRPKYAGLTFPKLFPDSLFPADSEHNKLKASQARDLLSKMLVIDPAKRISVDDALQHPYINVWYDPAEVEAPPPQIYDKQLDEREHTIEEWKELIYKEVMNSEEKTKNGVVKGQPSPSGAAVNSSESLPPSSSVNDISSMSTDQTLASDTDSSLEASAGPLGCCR
Summary of the method: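 Purified JNK3 incubated with 1 μM test compound for varying times, then ATP-biotin probe 5 μM for 10 min. Protein denatured with an equal volume of 8 M urea and gel-filtered. Biotinylated protein captured on streptavidin beads for 2 h, washed, boiled 10 min at 95°C, run on SDS-PAGE and immunoblotted for JNK.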

Cc1ccc(NC(=O)c2ccc(NC(=O)/C=C/CN(C)C)cc2)cc1Nc1nccc(-c2cccnc2)n1 [JNK-IN-1]
IC50 for inhibition of JNK kinase activity (JNK1/2/3 [1]; Z'-lyte assay format): single digit micromolar | binding to JNK1/2/3 in kinase selectivity profiling (JNK1/2/3 [2]): significant binding

Oc1c2ccccc2c2c3c(cccc13)N=N2 [SP-600125]
IC50s for inhibition of c-Jun phosphorylation in both assay formats [3]: micromolar range

Cc1ccc(C(=O)Nc2ccc(Nc3nccc(-c4cccnc4)n3)cc2)cc1NC(=O)/C=C/CN(C)C [JNK-IN-10]
EC50 [4]: 141 nM | EC50 [5]: 173 nM

CN(C)C/C=C/C(=O)NCc1ccc(C(=O)Nc2cccc(Nc3nccc(-c4cccnc4)n3)c2)cc1 [JNK-IN-4]
fold increase in biochemical IC50 against JNK1 (MAPK8 (JNK1)): 3 fold

CN(C)C/C=C/C(=O)Nc1ccc(C(=O)Nc2cccc(Nc3nccc(-c4cccnc4)n3)c2)cc1 [JNK-IN-2]
pIC50 (JNK1/2/3 [1]; read-out: IC50 for inhibition of JNK kinase activity, Z'-lyte assay format): ~6.00 | covalent modification of JNK1 (mass spectrometry) (JNK1): covalent addition of one molecule | EC50 [4]: 2400 nM | EC50 [5]: 704 nM

N#CC(c1ccnc(NCCc2cccnc2)n1)c1nc2ccccc2s1 (stereo not drawn) [AS601245, reference compound]
EC50 [4]: 2400 nM | EC50 [5]: 2020 nM | IC50s for inhibition of c-Jun phosphorylation in both assay formats [3]: micromolar range

C=CC(=O)Nc1cccc(C(=O)Nc2ccc(Nc3nccc(-c4cccnc4)n3)cc2)c1 [JNK-IN-5]
fold lower IC50 against JNK1, 2 and 3 (JNK1/2/3 [1]; compared with JNK-IN-2): 500 fold | incubation time required to modify JNK to background levels (JNK): Three | time to completely label JNK3 (JNK3): 45 min | EC50 [4]: 32 nM | EC50 [5]: 118 nM
